Measurements as given in BindingDB's records for doi:10.1021/jm970328b (University of Minnesota, 1997).
Where a SMILES comes first, the peptide text is derived from it.

What was measured:
D(2) dopamine receptor [1] = target: T1, D(2) dopamine receptor (Bos taurus, UniProt P20288); assay: Inhibitory constant of compound in absence of Gpp(NH)p calculated for the high affinity components of the [3H]spiroperidol binding to Dopamine receptor D2
Summary of the method: (§1)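 Bovine striatal membranes (150-200 µg protein) were incubated with 0.2 nM [3H]spiroperidol and varying N-propylnorapomorphine, with or without 100 µM Gpp(NH)p and 100 nM peptidomimetic, plus 50 nM ketanserin, for 1 h at 22 °C, then GF/B filtered. Nonspecific binding was set with 1.0 µM (+)-butaclamol. A two-site fit gave high/low-affinity fractions; Ki values came via Cheng-Prusoff. Mean ± SEM of 3-4 experiments.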

D(2) dopamine receptor [2] = target: T1, D(2) dopamine receptor; assay: Inhibitory constant of compound in presence of Gpp(NH)p calculated for the low affinity components of the [3H]spiroperidol binding to Dopamine receptor D2; summary of the method: as §1
D(2) dopamine receptor [3] = target: T1, D(2) dopamine receptor; assay: Inhibitory constant of compound in presence of Gpp(NH)p (Pre treated with 1 nM) calculated for the high affinity components of the [3H]spiroperidol binding to Dopamine receptor D2
D(2) dopamine receptor [4] = target: T1, D(2) dopamine receptor; assay: Inhibitory constant of compound in absence of Gpp(NH)p calculated for the low affinity components of the [3H]spiroperidol binding to Dopamine receptor D2; summary of the method: as §1
D(2) dopamine receptor [5] = target: T1, D(2) dopamine receptor; assay: Inhibitory constant of compound in absence of Gpp(NH)p (Pre treated with 1 nM) calculated for the high affinity components of the [3H]spiroperidol binding to Dopamine receptor D2
D(2) dopamine receptor [6] = target: T1, D(2) dopamine receptor; assay: Inhibitory constant of compound in presence of Gpp(NH)p calculated for the high affinity components of the [3H]spiroperidol binding to Dopamine receptor D2; summary of the method: as §1
D(2) dopamine receptor [7] = target: T1, D(2) dopamine receptor; assay: Inhibitory constant of compound in presence of Gpp(NH)p (Pre treated with 100 nM) calculated for the high affinity components of the [3H]spiroperidol binding to Dopamine receptor D2; summary of the method: as §1
D(2) dopamine receptor [8] = target: T1, D(2) dopamine receptor; assay: Inhibitory constant of compound in presence of Gpp(NH)p (Pre treated with 100 nM) calculated for the low affinity components of the [3H]spiroperidol binding to Dopamine receptor D2; summary of the method: as §1
D(2) dopamine receptor [9] = target: T1, D(2) dopamine receptor; assay: Inhibitory constant of compound in absence of Gpp(NH)p (Pre treated with 100 nM) calculated for the high affinity components of the [3H]spiroperidol binding to Dopamine receptor D2; summary of the method: as §1
D(2) dopamine receptor [10] = target: T1, D(2) dopamine receptor; assay: Inhibitory constant of compound in absence of Gpp(NH)p (Pretreated with 100 nM) calculated for the high affinity components of the [3H]spiroperidol binding to Dopamine receptor D2; summary of the method: as §1
D(2) dopamine receptor [11] = target: T1, D(2) dopamine receptor; assay: Percentage of receptor in the high affinity form for the compound to Dopamine receptor D2 in absence of Gpp(NH)p (pre treated with 1 uM)
D(2) dopamine receptor [12] = target: T1, D(2) dopamine receptor; assay: Inhibitory constant of compound in absence of Gpp(NH)p (Pre treated with 1 uM) calculated for the high affinity components of the [3H]spiroperidol binding to Dopamine receptor D2
D(2) dopamine receptor [13] = target: T1, D(2) dopamine receptor; assay: Inhibitory constant of compound in presence of Gpp(NH)p (Pre treated with 1 uM) calculated for the high affinity components of the [3H]spiroperidol binding to Dopamine receptor D2

T1 sequence (P20288 whole entry): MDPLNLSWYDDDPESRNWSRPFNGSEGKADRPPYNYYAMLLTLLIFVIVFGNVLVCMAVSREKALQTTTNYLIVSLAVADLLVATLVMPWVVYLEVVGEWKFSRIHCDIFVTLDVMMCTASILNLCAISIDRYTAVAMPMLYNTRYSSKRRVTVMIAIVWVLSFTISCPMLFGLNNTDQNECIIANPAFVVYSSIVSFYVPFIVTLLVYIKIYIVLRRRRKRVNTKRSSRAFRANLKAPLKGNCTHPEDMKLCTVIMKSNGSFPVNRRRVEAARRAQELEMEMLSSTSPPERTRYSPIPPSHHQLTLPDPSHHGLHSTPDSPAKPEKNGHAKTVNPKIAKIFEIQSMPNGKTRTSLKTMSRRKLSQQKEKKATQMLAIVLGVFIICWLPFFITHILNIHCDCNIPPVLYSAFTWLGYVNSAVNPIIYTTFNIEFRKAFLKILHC

Ki (D(2) dopamine receptor [1])	Ki (D(2) dopamine receptor [2])	Ki (D(2) dopamine receptor [3])	Ki (D(2) dopamine receptor [4])	Ki (D(2) dopamine receptor [5])	Ki (D(2) dopamine receptor [6])	Ki (D(2) dopamine receptor [7])	Ki (D(2) dopamine receptor [8])	Ki (D(2) dopamine receptor [9])	Ki (D(2) dopamine receptor [10])	percent high-affinity form (D(2) dopamine receptor [11])	Ki (D(2) dopamine receptor [12])	Ki (D(2) dopamine receptor [13])	Compound
0.08 nM	50 nM	0.05 nM	69 nM	0.02 nM	0.19 nM	–	–	–	–	–	–	–	NC(=O)CN1CCC(N2CC(=O)N3CCC[C@H]3C2=O)C1=O (stereo partly drawn) [2-[3-((2R,8aS)-1,4-Dioxo-hexahydro-pyrrolo[1,2-a]pyrazin-2-yl)-2-oxo-pyrrolidin-1-yl]-acetamide]
0.098 nM	183 nM	–	171 nM	–	0.14 nM	0.067 nM	106 nM	0.066 nM	–	–	–	–	NC(=O)[C@H]1CS[C@@H]2CC(N3CC(=O)N4CCC[C@H]4C3=O)C(=O)N12 (stereo partly drawn) [(3S,7aR)-6-((2R,8aS)-1,4-Dioxo-hexahydro-pyrrolo[1,2-a]pyrazin-2-yl)-5-oxo-hexahydro-pyrrolo[2,1-b]thiazole-3-carboxylic acid amide]
0.08 nM	172 nM	–	120 nM	–	0.12 nM	0.08 nM	104 nM	–	0.068 nM	–	–	–	CC(C)C[C@@H](C(=O)NCC(N)=O)N1CC(=O)N2CCC[C@H]2C1=O [(S)-2-((S)-1,4-Dioxo-hexahydro-pyrrolo[1,2-a]pyrazin-2-yl)-4-methyl-pentanoic acid carbamoylmethyl-amide]
0.09 nM	60 nM	–	73 nM	–	0.13 nM	–	–	–	–	61 nM	0.04 nM	0.06 nM	CC(C)C[C@H](NC(=O)[C@@H]1CCCN1)C(=O)NCC(N)=O [L-pro-L-leu-gly-NH2] (H-Pro-Leu-Gly-NH2)
